Data as given in ChEMBL document CHEMBL3608288, “Novel Chalcone-Thiazole Hybrids as Potent Inhibitors of Drug Resistant Staphylococcus aureus” (ACS Med Chem Lett, 2015).
Converted amounts (≈) assume the structure as drawn. The source made the active and inactive calls. No cut-off for these calls is given here.

Columns and labels:
Staphylococcus aureus [1] = experiment: Antibacterial activity against […] Staphylococcus aureus ATCC 29213 assessed as reduction in log10CFU at 1x MIC and 10x MIC measured at 24 hrs relative to control; format: functional
Procedure, shortened: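 Aliquots were taken at regular time points and plated for CFU counts. Reduction in log10 CFU was taken against a no-drug control.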

Klebsiella pneumoniae = experiment: Antibacterial activity against Klebsiella pneumoniae ATCC 27736 after 16 hrs by microtiter broth dilution method; format: functional
Staphylococcus aureus [2] = experiment: Antibacterial activity against Staphylococcus aureus ATCC 25923 after 16 hrs by microtiter broth dilution method; format: functional
Candida parapsilosis = experiment: Antifungal activity against Candida parapsilosis ATCC 22019 after 16 hrs by microtiter broth dilution method; format: functional
Cryptococcus neoformans = experiment: Antifungal activity against Cryptococcus neoformans after 16 hrs by microtiter broth dilution method; format: functional
Aspergillus fumigatus = experiment: Antifungal activity against Aspergillus fumigatus after 16 hrs by microtiter broth dilution method; format: functional
Pseudomonas aeruginosa = experiment: Antibacterial activity against Pseudomonas aeruginosa ATCC BAA-427 after 16 hrs by microtiter broth dilution method; format: functional
[3] = test system: Trichophyton mentagrophytes; experiment: Antifungal activity against Trichophyton mentagrophytes after 16 hrs by microtiter broth dilution method; format: functional
Staphylococcus aureus [4] = experiment: Antibacterial activity against methicillin-resistant Staphylococcus aureus ATCC 700699 after 16 hrs by microtiter broth dilution method; format: functional
Staphylococcus aureus [5] = experiment: Antibacterial activity against […] Staphylococcus aureus ATCC 29213 after 16 hrs by microtiter broth dilution method; format: functional
Candida albicans = experiment: Antifungal activity against Candida albicans after 16 hrs by microtiter broth dilution method; format: functional
Sporothrix schenckii = experiment: Antifungal activity against Sporothrix schenckii after 16 hrs by microtiter broth dilution method; format: functional
Staphylococcus aureus [6] = experiment: Antibacterial activity against methicillin/gentamicin-resistant Staphylococcus aureus ATCC 33592 after 16 hrs by microtiter broth dilution method; format: functional
Escherichia coli = experiment: Antibacterial activity against Escherichia coli ATCC 9637 after 16 hrs by microtiter broth dilution method; format: functional; conditions: W
[7] = Hemolytic activity in human RBC at 100 ug/ml after 1 hr; conditions: erythrocyte
L929 [8] = experiment: Cytotoxicity against mouse L929 cells assessed as induction of morphological changes at 1 x MIC after 24 hrs by Giemsa staining-based phase contrast microscopic analysis; format: cell-based; conditions: l929, 24 h
Procedure, shortened: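 L929 fibroblasts were incubated with the compound for 24 h, then Giemsa-stained. Morphology was compared with untreated control cells under phase contrast microscopy for appearance, transparency and attachment to the well surface.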

L929 [9] = experiment: Cytotoxicity against mouse L929 cells assessed as cell viability at <= MIC by MTT assay; format: cell-based
Procedure, shortened: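 Mouse fibroblast L929 cells were exposed to the compound. Viability was read by MTT conversion to blue formazan, measured at 550 nm.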

[10] = Lodderomyces parapsilosis, ATCC 22019, 16 h

Compound	MIC (Klebsiella pneumoniae; ATCC 27736, 16 h) [µM]	MIC (Staphylococcus aureus [2]; ATCC 25923, 16 h) [µM]	MIC (Candida parapsilosis; [10]) [µM]	MIC (Cryptococcus neoformans) [µM]	MIC (Aspergillus fumigatus) [µM]	MIC (Pseudomonas aeruginosa; ATCC BAA-427, 16 h) [µM]	MIC [3] [µM]	MIC (Staphylococcus aureus [4]; ATCC 700699, 16 h) [µM]	MIC (Staphylococcus aureus [5]; ATCC 29213, 16 h) [µM]	MIC (Candida albicans) [µM]	MIC (Sporothrix schenckii) [µM]	MIC (Staphylococcus aureus [6]; ATCC 33592, 16 h) [µM]	MIC (Escherichia coli) [µM]	Activity [7]	also measured
C[C@H]1COc2c(N3CCN(C)CC3)c(F)cc3c(=O)c(C(=O)O)cn1c23															Activity (Staphylococcus aureus [1]): Active
CCn1cc(C(=O)O)c(=O)c2cc(F)c(N3CCNCC3)cc21 [NORFLOXACIN]	0.1 (≈ 0.0319 µg/mL)	0.5 (≈ 0.16 µg/mL)	33.6 (≈ 10.7 µg/mL)	33.6 (≈ 10.7 µg/mL)	33.6 (≈ 10.7 µg/mL)	1 (≈ 0.319 µg/mL)	33.6 (≈ 10.7 µg/mL)	33.6 (≈ 10.7 µg/mL)	1 (≈ 0.319 µg/mL)	> 33.6	33.6 (≈ 10.7 µg/mL)	0.5 (≈ 0.16 µg/mL)			
COc1ccc(-c2csc(/N=C/c3cc(/C=C/C(=O)c4cccs4)cc(C(C)(C)C)c3O)n2)cc1OC	> 93.9	23.5 (≈ 12.5 µg/mL)	> 93.9	> 93.9	> 93.9	> 93.9	> 93.9	11.7 (≈ 6.23 µg/mL)	11.7 (≈ 6.23 µg/mL)	> 93.9	> 93.9	11.7 (≈ 6.23 µg/mL)	> 93.9	Non-toxic	
COc1ccc(C(=O)/C=C/c2cc(/C=N/c3nc(-c4ccc(OC)c(OC)c4)cs3)c(O)c(C(C)(C)C)c2)cc1	> 89.8	11.2 (≈ 6.23 µg/mL)	> 89.8	> 89.8	> 89.8	> 89.8	> 89.8	11.2 (≈ 6.23 µg/mL)	11.2 (≈ 6.23 µg/mL)	> 89.8	> 89.8	5.6 (≈ 3.12 µg/mL)	> 89.8	Non-toxic	
CCOC(=O)c1csc(/N=C/c2cc(/C=C/C(=O)c3ccc(OC)cc3)cc(C(C)(C)C)c2O)n1	> 102	12.7 (≈ 6.26 µg/mL)	> 102	> 102	> 102	> 102	> 102	12.7 (≈ 6.26 µg/mL)	12.7 (≈ 6.26 µg/mL)	> 102	> 102	3.2 (≈ 1.58 µg/mL)	> 102	Non-toxic	
CCOC(=O)c1csc(/N=C/c2cc(/C=C/C(=O)c3cccs3)cc(C(C)C)c2O)n1	> 110	27.5 (≈ 12.5 µg/mL)	> 110	> 110	> 110	> 110	> 110	27.5 (≈ 12.5 µg/mL)	27.5 (≈ 12.5 µg/mL)	> 110	> 110	13.7 (≈ 6.23 µg/mL)	> 110	Non-toxic	
COc1ccc(C(=O)/C=C/c2cc(/C=N/c3nc(-c4ccc(OC)cc4)cs3)c(O)c(C(C)(C)C)c2)cc1	> 94.9	11.9 (≈ 6.27 µg/mL)	> 94.9	> 94.9	> 94.9	> 94.9	> 94.9	11.9 (≈ 6.27 µg/mL)	11.9 (≈ 6.27 µg/mL)	> 94.9	> 94.9	3 (≈ 1.58 µg/mL)	> 94.9	Non-toxic	
CCCc1cc(/C=C/C(=O)c2ccco2)cc(/C=N/c2nc(C(=O)OCC)cs2)c1O	> 102	51.2 (≈ 22.5 µg/mL)	> 102	> 102	> 102	> 102	> 102	51.2 (≈ 22.5 µg/mL)	51.2 (≈ 22.5 µg/mL)	> 102	> 102	51.2 (≈ 22.5 µg/mL)	> 102	Non-toxic	
CCOC(=O)c1csc(/N=C/c2cc(/C=C/C(=O)c3ccco3)cc(C(C)(C)C)c2O)n1	> 110	13.8 (≈ 6.24 µg/mL)	> 110	> 110	> 110	> 110	> 110	13.8 (≈ 6.24 µg/mL)	13.8 (≈ 6.24 µg/mL)	> 110	> 110	13.8 (≈ 6.24 µg/mL)	> 110	Non-toxic	
GENTAMICIN				105	105		105			> 105	105		6.5		MIC (Klebsiella pneumoniae): 3.3 µM; MIC (Staphylococcus aureus [2]): 1.6 µM; MIC (Candida parapsilosis): 105 µM; MIC (Pseudomonas aeruginosa): 1.6 µM; MIC (Staphylococcus aureus [4]): 105 µM; MIC (Staphylococcus aureus [5]): 3.3 µM; MIC (Staphylococcus aureus [6]): 105 µM
CCOC(=O)c1csc(/N=C/c2cc(/C=C/C(=O)c3ccc(C)cc3)cc(C(C)C)c2O)n1	> 108	27 (≈ 12.5 µg/mL)	> 108	> 108	> 108	> 108	> 108	13.5 (≈ 6.24 µg/mL)	13.5 (≈ 6.24 µg/mL)	> 108	> 108	13.5 (≈ 6.24 µg/mL)	> 108	Non-toxic	
C[C@@H]1[C@H](O)[C@@H](C)/C=C/C=C/C=C/C=C/C=C/C=C/C=C/[C@H](O[C@@H]2O[C@H](C)[C@@H](O)[C@H](N)[C@@H]2O)C[C@@H]2O[C@](O)(C[C@@H](O)C[C@@H](O)[C@H](O)CC[C@@H](O)C[C@@H](O)CC(=O)O[C@H]1C)C[C@H](O)[C@H]2C(=O)O [AMPHOTERICIN B]	> 54.1	> 54.1		0.1 (≈ 0.0924 µg/mL)	0.5 (≈ 0.462 µg/mL)	> 54.1	0.3 (≈ 0.277 µg/mL)	> 54.1	> 54.1		0.3 (≈ 0.277 µg/mL)	> 54.1	> 54.1		
CCOC(=O)c1csc(/N=C/c2cc(/C=C/C(=O)c3ccc(OC)cc3)cc(C(C)C)c2O)n1	> 104	26.1 (≈ 12.5 µg/mL)	> 104	> 104	> 104	> 104	> 104	26.1 (≈ 12.5 µg/mL)	26.1 (≈ 12.5 µg/mL)	> 104	> 104	26.1 (≈ 12.5 µg/mL)	> 104	Non-toxic	
CCOC(=O)c1csc(/N=C/c2cc(/C=C/C(=O)c3cccs3)cc(C(C)(C)C)c2O)n1	> 107	13.3 (≈ 6.23 µg/mL)	> 107	> 107	> 107	> 107	> 107	13.3 (≈ 6.23 µg/mL)	6.7 (≈ 3.14 µg/mL)	> 107	> 107	3.3 (≈ 1.55 µg/mL)	> 107	Non-toxic	
OC(Cn1cncn1)(Cn1cncn1)c1ccc(F)cc1F [FLUCONAZOLE]	> 34.5	> 34.5	1.4 (≈ 0.429 µg/mL)	1.4 (≈ 0.429 µg/mL)	22.1 (≈ 6.77 µg/mL)	> 34.5	22.1 (≈ 6.77 µg/mL)	> 34.5	> 34.5	0.7 (≈ 0.214 µg/mL)	1.4 (≈ 0.429 µg/mL)	> 34.5	> 34.5		
CN[C@H](CC(C)C)C(=O)N[C@H]1C(=O)N[C@@H](CC(N)=O)C(=O)N[C@H]2C(=O)N[C@H]3C(=O)N[C@H](C(=O)N[C@H](C(=O)O)c4cc(O)cc(O)c4-c4cc3ccc4O)[C@H](O)c3ccc(c(Cl)c3)Oc3cc2cc(c3O[C@@H]2O[C@H](CO)[C@@H](O)[C@H](O)[C@H]2O[C@H]2C[C@](C)(N)[C@H](O)[C@H](C)O2)Oc2ccc(cc2Cl)[C@H]1O [VANCOMYCIN]	> 157	2.4 (≈ 3.48 µg/mL)	157 (≈ 227 µg/mL)	157 (≈ 227 µg/mL)	157 (≈ 227 µg/mL)	> 157	157 (≈ 227 µg/mL)	9.8 (≈ 14.2 µg/mL)	1.2 (≈ 1.74 µg/mL)	> 157	157 (≈ 227 µg/mL)	2.4 (≈ 3.48 µg/mL)	> 157		
COc1ccc(-c2csc(/N=C/c3cc(/C=C/C(=O)c4ccc(C)cc4)cc(C(C)(C)C)c3O)n2)cc1	> 97.9	12.2 (≈ 6.23 µg/mL)	> 97.9	> 97.9	> 97.9	> 97.9	> 97.9	12.2 (≈ 6.23 µg/mL)	12.2 (≈ 6.23 µg/mL)	> 97.9	> 97.9	12.2 (≈ 6.23 µg/mL)	> 97.9	Non-toxic	
CCOC(=O)c1csc(/N=C/c2cc(/C=C/C(=O)c3ccc(C)cc3)cc(C(C)(C)C)c2O)n1	> 105	6.5 (≈ 3.1 µg/mL)	> 105	> 105	> 105	> 105	> 105	13.1 (≈ 6.24 µg/mL)	6.5 (≈ 3.1 µg/mL)	> 105	> 105	3.3 (≈ 1.57 µg/mL)	> 105	Non-toxic	Activity (L929 [8]): Non-toxic; Activity (L929 [9]): Non-toxic
